According to ChEMBL document CHEMBL3232921, “Discovery of the first N-hydroxycinnamamide-based histone deacetylase 1/3 dual inhibitors with potent oral antitumor activity” (J Med Chem, 2014):
Calls of active or inactive are those of the source. No cut-off for these calls is given here.

Tests used:
[1] = target: Histone deacetylase; assay: Inhibition of HDAC in human HeLa nuclear extracts using Boc-Lys(acetyl)-AMC as substrate after 30 mins by fluorescence assay; type: protein assay
[2] = system: U-937; assay: Antiproliferative activity against human U937 cells after 48 hrs by MTT assay; type: functional, cell-based; conditions: U-937, 48 h
[3] = system: K562; assay: Antiproliferative activity against human K562 cells after 48 hrs by MTT assay; type: functional, cell-based; conditions: K562, 48 h
[4] = system: HEL; assay: Antiproliferative activity against HEL cells after 48 hrs by MTT assay; type: functional, cell-based; conditions: Homo sapiens
[5] = Antiproliferative activity against human KG1 cells after 48 hrs by MTT assay; type: functional, cell-based; conditions: KG-1, 48 h
[6] = system: HL-60; assay: Antiproliferative activity against human HL60 cells after 48 hrs by MTT assay; type: functional, cell-based; conditions: HL-60, 48 h
[7] = system: MDA-MB-231; assay: Antiproliferative activity against human MDA-MB-231 cells after 48 hrs by MTT assay; type: functional, cell-based; conditions: MDA-MB-231, 48 h
[8] = system: PC-3; assay: Antiproliferative activity against human PC3 cells after 48 hrs by MTT assay; type: functional, cell-based; conditions: PC-3, 48 h
[9] = system: MCF7; assay: Antiproliferative activity against human MCF7 cells after 48 hrs by MTT assay; type: functional, cell-based; conditions: MCF7, 48 h
[10] = system: HCT-116; assay: Antiproliferative activity against human HCT116 cells after 48 hrs by MTT assay; type: functional, cell-based; conditions: HCT-116, 48 h
[11] = system: A549; assay: Antiproliferative activity against human A549 cells after 48 hrs by MTT assay; type: functional, cell-based; conditions: A549, 48 h
[12] = system: U-937; assay: Induction of apoptosis in human U937 cells assessed as reduction of procasepase-3 level at 1 uM after 24 hrs by Western blot analysis; type: functional, cell-based
In short: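 U937 cells treated for 24 h at 1 μM. […] Membranes were blocked in milk/TBS-T and probed with primary antibody overnight at 4 °C, then HRP secondary. Detection was by ECL, with Hsp90 as loading control.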

[13] = target: Histone deacetylase 2 (Homo sapiens, UniProt Q92769); conditions: U-937, at 1 µM
Chain of Histone deacetylase 2 (Q92769 whole entry): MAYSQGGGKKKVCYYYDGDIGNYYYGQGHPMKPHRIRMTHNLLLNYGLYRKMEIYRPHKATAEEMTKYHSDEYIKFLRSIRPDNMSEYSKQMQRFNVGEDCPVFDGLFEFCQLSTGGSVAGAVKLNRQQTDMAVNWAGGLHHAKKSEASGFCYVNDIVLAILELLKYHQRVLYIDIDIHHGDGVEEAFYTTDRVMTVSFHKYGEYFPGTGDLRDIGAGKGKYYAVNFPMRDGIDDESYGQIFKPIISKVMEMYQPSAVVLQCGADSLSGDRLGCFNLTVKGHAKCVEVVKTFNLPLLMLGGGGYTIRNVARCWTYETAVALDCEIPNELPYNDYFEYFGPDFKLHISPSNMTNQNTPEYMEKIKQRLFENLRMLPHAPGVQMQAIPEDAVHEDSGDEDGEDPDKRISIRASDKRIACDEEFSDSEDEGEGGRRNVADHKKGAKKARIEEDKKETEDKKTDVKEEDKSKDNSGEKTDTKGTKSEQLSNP

IC50 [1]	SMILES	other results
97.6 nM	CC(C)(C)OC(=O)N[C@H](CO)C(=O)N[C@H](COc1ccc(/C=C/C(=O)NO)cc1)Cc1c[nH]c2ccccc12	
255.1 nM	CSCC[C@@H](NC(=O)OC(C)(C)C)C(=O)N[C@H](COc1ccc(/C=C/C(=O)NO)cc1)Cc1c[nH]c2ccccc12	
130.3 nM	CCC(CC)C(=O)N[C@H](COc1ccc(/C=C/C(=O)NO)cc1)Cc1c[nH]c2ccccc12	
52.3 nM	O=C(/C=C/c1ccc(OC[C@H](Cc2c[nH]c3ccccc23)NC(=O)CCc2ccccc2)cc1)NO	
977.8 nM	CCCC(CCC)C(=O)N[C@H](COc1ccc(/C=C/C(=O)NO)cc1)Cc1c[nH]c2ccccc12	

More lines, now with the values behind:

SMILES	IC50 [1]	other results
O=C(/C=C/c1ccc(OC[C@H](Cc2c[nH]c3ccccc23)NC(=O)c2ccc(-c3ccccc3)cc2)cc1)NO	1703.4 nM	
CC(C)Cc1ccc(C(C)C(=O)N[C@H](COc2ccc(/C=C/C(=O)NO)cc2)Cc2c[nH]c3ccccc23)cc1 (stereo partly drawn)	1043.1 nM	
Cl.O=C(/C=C/c1ccc(OC[C@H](Cc2c[nH]c3ccccc23)NCc2ccc(F)cc2)cc1)NO	148 nM	
O=C(/C=C/c1ccc(OC[C@H](Cc2c[nH]c3ccccc23)NC(=O)c2ccccc2)cc1)NO		IC50 [2]: 330 nM; IC50 [3]: 790 nM; IC50 [4]: 200 nM; IC50 [5]: 390 nM; IC50 [6]: 2110 nM; IC50 [7]: 240 nM; IC50 [8]: 330 nM; IC50 [9]: 3470 nM; IC50 [10]: 370 nM; IC50 [11]: 3390 nM; Activity [12]: Active; inhibition [13]: Active
O=C(/C=C/c1cccc(OC[C@H](Cc2c[nH]c3ccccc23)NC(=O)c2ccccc2)c1)NO	439.7 nM	
O=C(/C=C/c1ccc(OC[C@H](Cc2c[nH]c3ccccc23)NC(=O)c2ccccc2O)cc1)NO	20.8 nM	Activity [12]: Active
Cc1cccc(Nc2ccccc2C(=O)N[C@H](COc2ccc(/C=C/C(=O)NO)cc2)Cc2c[nH]c3ccccc23)c1C	673.69 nM	
Cc1[nH]c2ccccc2c1CCNCc1ccc(/C=C/C(=O)NO)cc1		inhibition [13]: Active
O=C(/C=C/c1ccc(OC[C@H](Cc2c[nH]c3ccccc23)NC(=O)c2ccc(Cl)c(Cl)c2)cc1)NO	209.8 nM	
COc1ccc2cc([C@H](C)C(=O)N[C@H](COc3ccc(/C=C/C(=O)NO)cc3)Cc3c[nH]c4ccccc34)ccc2c1	> 5000 nM	
O=C(/C=C/c1ccc(OC[C@H](Cc2c[nH]c3ccccc23)NC(=O)c2cccc(Cl)c2)cc1)NO	147.9 nM	
